Tests used:
Leishmania amazonensis [1] = assay: Ratio of potassium antimonyl tartrate IC50 to compound IC50 for antimony-sensitive Leishmania amazonensis MHOM/BR/1989/BA199 promastigote infected in Swiss mouse peritoneal macrophages; assay type: functional
Leishmania infantum [2] = assay: Ratio of potassium antimonyl tartrate IC50 to compound IC50 for antimony-sensitive Leishmania infantum MCAN/BR/2002/BH400 promastigote infected in Swiss mouse peritoneal macrophages; assay type: functional
[3] = Selectivity index, ratio of CC50 for Swiss mouse peritoneal macrophages to IC50 for antimony-resistant Leishmania amazonensis MHOM/BR/1989/BA199 promastigote; assay type: functional
How it was run: (§1)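 SI = CC50/IC50. CC50 comes from Swiss mouse peritoneal macrophages, harvested by lavage with cold RPMI-1640 lacking FBS. Cells seeded at 4.0 × 10⁶/mL, allowed to adhere 1 h, then washed free of non-adherent cells. Viability read by MTT (5 mg/mL stock, 4 h).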

[4] = Selectivity index, ratio of CC50 for Swiss mouse peritoneal macrophages to IC50 for antimony-sensitive Leishmania amazonensis MHOM/BR/1989/BA199 promastigote; assay type: functional
How it was run: (§2)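 SI = CC50 / IC50. CC50 is from Swiss mouse peritoneal macrophages, read by MTT after lavage and 1 h adherence. […] Promastigotes grown in α-MEM with 10% heat-inactivated FBS, hemin and biopterin, pH 7.0, 25 °C. DMSO ≤0.2% final. Triplicate.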

[5] = Selectivity index, ratio of CC50 for Swiss mouse peritoneal macrophages to IC50 for antimony-resistant Leishmania infantum MCAN/BR/2002/BH400 promastigote; assay type: functional; how it was run: as §1
[6] = Selectivity index, ratio of CC50 for Swiss mouse peritoneal macrophages to IC50 for antimony-sensitive Leishmania infantum MCAN/BR/2002/BH400 promastigote; assay type: functional; how it was run: as §2
[7] = Cytotoxicity against Swiss mouse peritoneal macrophages after 24 hrs by MTT assay; assay type: cell-based, Peritoneal macrophage cell
How it was run: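 Macrophages from peritoneal lavage of Swiss mice with cold FBS-free RPMI-1640. Cells seeded at 4.0 × 10⁶/mL, adhered 1 h, non-adherent cells washed off. Compounds were DMSO stocks diluted in medium over a concentration range, final DMSO ≤0.2%. Viability read by MTT (5 mg/mL solution, 4 h further incubation). CC50 taken as the 50% cytotoxic concentration.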

Leishmania amazonensis [8] = assay: Antileishmanial activity against antimony-resistant Leishmania amazonensis MHOM/BR/1989/BA199 promastigote infected in Swiss mouse peritoneal macrophages after 72 hrs; assay type: functional, organism-based; conditions: MHOM/BR/1989/BA199, 72 h
How it was run: (§3)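 Promastigotes of Sb(III)-sensitive and -resistant lines (resistant to Sb(III) up to 2700), maintained at 25 °C, pH 7.0, in α-MEM with 10% heat-inactivated FBS, kanamycin, ampicillin, L-glutamine, hemin and biopterin. Drugs dissolved in DMSO, diluted in α-MEM across a concentration range, final DMSO ≤0.2%.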

Leishmania amazonensis [9] = assay: Antileishmanial activity against antimony-sensitive Leishmania amazonensis MHOM/BR/1989/BA199 promastigote infected in Swiss mouse peritoneal macrophages after 72 hrs; assay type: functional, organism-based; conditions: MHOM/BR/1989/BA199, 72 h; how it was run: as §3
Leishmania infantum [10] = assay: Antileishmanial activity against antimony-resistant Leishmania infantum MCAN/BR/2002/BH400 promastigote infected in Swiss mouse peritoneal macrophages after 72 hrs; assay type: functional, organism-based; conditions: MCAN/BR/2002/BH400, 72 h; how it was run: as §3
Leishmania infantum [11] = assay: Antileishmanial activity against antimony-sensitive Leishmania infantum MCAN/BR/2002/BH400 promastigote infected in Swiss mouse peritoneal macrophages after 72 hrs; assay type: functional, organism-based; conditions: MCAN/BR/2002/BH400, 72 h; how it was run: as §3

SMILES | Ratio IC50 (Leishmania amazonensis [1]) | Ratio IC50 (Leishmania infantum [2]) | Ratio CC50/IC50 [3] | Ratio CC50/IC50 [4] | Ratio CC50/IC50 [5] | Ratio CC50/IC50 [6] | CC50 at 24 h [7] | IC50 (Leishmania amazonensis [8]) | IC50 (Leishmania amazonensis [9]) | IC50 (Leishmania infantum [10]) | IC50 (Leishmania infantum [11])
COc1ccc(-c2cn(C3=CC(=O)c4ccccc4C3=O)nn2)cc1 | 2.2 | 2 | 0.68 | 0.49 | 0.9 | 1.06 | 16.8 µM | 24.5 µM | 34.3 µM | 18.6 µM | 15.8 µM
CC1(C)CC2=C(O1)c1ccccc1C(=O)C2=O [NOR-BETA-LAPACHONE] | – | – | 0.97 | 0.62 | 0.97 | 1.36 | 1.55 µM | 1.59 µM | 2.48 µM | 1.6 µM | 1.14 µM
O=C1C=C(n2cc(-c3ccc([N+](=O)[O-])cc3)nn2)C(=O)c2ccccc21 | 2.2 | 2 | – | <0.5 | – | <0.5 | 50 µM | > 100 µM | > 100 µM | > 100 µM | > 100 µM
CC1(C)CC(n2cc(C3CCCCC3)nn2)C2=C(O1)C(=O)c1ccccc1C2=O (stereo not drawn) | – | – | 4.52 | 0.93 | 3.83 | 3.8 | 8.59 µM | 1.9 µM | 9.23 µM | 2.24 µM | 2.26 µM
CCCCCc1cn(C2C3=C(OC2(C)C)C(=O)c2ccccc2C3=O)nn1 (stereo not drawn) | – | – | 14 | 7.29 | 14 | 15.02 | 16 µM | 1.14 µM | 2.19 µM | 1.14 µM | 1.05 µM
Cc1ccc(-c2cn(C3=CC(=O)c4ccccc4C3=O)nn2)cc1 | 2.2 | 2 | 1.1 | 0.71 | 1.12 | 1.72 | 15.2 µM | 13.8 µM | 21.2 µM | 13.6 µM | 8.8 µM
CC1(C)CCC2=C(O1)c1ccccc1C(=O)C2=O [LAPACHONE] | – | – | 0.57 | 0.27 | 0.7 | 1.14 | 0.79 µM | 1.39 µM | 2.9 µM | 1.13 µM | 0.67 µM
CC1(C)OC2=C(C(=O)C(=O)c3ccccc32)C1n1cc(-c2ccc(F)cc2)nn1 (stereo not drawn) | 23 | 15.5 | 0.8 | 0.75 | 0.72 | 0.81 | 3.52 µM | 4.39 µM | 4.7 µM | 4.9 µM | 4.32 µM
O=C1C=C(n2cc(CN3C(=O)c4ccccc4C3=O)nn2)C(=O)c2ccccc21 | 2.2 | 2 | 0.13 | 0.11 | 0.64 | 0.13 | 5.39 µM | 40.2 µM | 50.6 µM | 8.47 µM | 42.1 µM
CC1(C)OC2=C(C(=O)C(=O)c3ccccc32)C1n1cc(-c2ccc([N+](=O)[O-])cc2)nn1 (stereo not drawn) | 23 | 15.5 | 1.35 | 0.98 | 1.02 | 1.03 | 3.35 µM | 2.95 µM | 3.41 µM | 3.28 µM | 3.25 µM
CCCCCc1cn(C2CC(C)(C)OC3=C2C(=O)c2ccccc2C3=O)nn1 (stereo not drawn) | – | – | 3.53 | 1.15 | 3.13 | 3.38 | 6.89 µM | 1.95 µM | 6 µM | 2.2 µM | 2.04 µM
CC1(C)OC2=C(C(=O)c3ccccc3C2=O)C1n1cc(C2CCCCC2)nn1 (stereo not drawn) | – | – | 13.47 | 5.35 | 10.51 | 10.23 | 18.7 µM | 1.39 µM | 3.5 µM | 1.78 µM | 1.83 µM
O=C1C=C(n2cc(-c3ccccc3)nn2)C(=O)c2ccccc21 | 2.2 | 2 | 1.28 | 0.61 | 0.59 | 0.47 | 10.2 µM | 7.94 µM | 16.7 µM | 17.2 µM | 21.6 µM
CC1(C)OC2=C(C(=O)C(=O)c3ccccc32)C1n1cc(-c2ccccc2)nn1 (stereo not drawn) | 23 | 15.5 | 3.32 | 3.08 | 3.29 | 3.42 | 3.42 µM | 1.03 µM | 1.11 µM | 1.04 µM | 1 µM
CCCCCCc1cn(C2C3=C(OC2(C)C)C(=O)c2ccccc2C3=O)nn1 (stereo not drawn) | – | – | 0.65 | 0.25 | 2.47 | 2.47 | 2.77 µM | 4.23 µM | 11 µM | 1.12 µM | 1.12 µM
CC(C)(O)c1cn(C2C3=C(OC2(C)C)C(=O)c2ccccc2C3=O)nn1 (stereo not drawn) | – | – | 2.71 | 1.39 | 15.01 | 12.78 | 19.8 µM | 7.31 µM | 14.2 µM | 1.32 µM | 1.55 µM
CC(C)=CC1=C(O)C(=O)c2ccccc2C1=O | – | – | – | <0.15 | – | <0.15 | 14.6 µM | > 100 µM | > 100 µM | > 100 µM | > 100 µM
CCC(C)(O)c1cn(C2C3=C(OC2(C)C)C(=O)c2ccccc2C3=O)nn1 (stereo not drawn) | – | – | 0.66 | 0.99 | 0.7 | 12.36 | 17.9 µM | 27 µM | 18 µM | 25.4 µM | 1.45 µM
CCCc1cn(C2CC(C)(C)OC3=C2C(=O)c2ccccc2C3=O)nn1 (stereo not drawn) | – | – | 1.83 | 3.38 | 4.31 | 2.5 | 14.8 µM | 8.04 µM | 4.37 µM | 3.43 µM | 5.9 µM
CC(C)=CCC1=C(O)C(=O)c2ccccc2C1=O [LAPACHOL] | – | – | 0.94 | 0.58 | 0.59 | 1.71 | 59.3 µM | 63.3 µM | 102 µM | 99.9 µM | 34.7 µM
CC1(C)OC2=C(C(=O)c3ccccc3C2=O)C1n1cc(-c2ccccc2)nn1 (stereo not drawn) | – | – | 6.67 | 3.74 | 7.93 | 8.01 | 8.01 µM | 1.2 µM | 2.14 µM | 1.01 µM | 1 µM
CC1(C)CC2=C(O1)C(=O)c1ccccc1C2=O | – | – | 0.5 | 0.28 | 0.6 | 0.5 | 0.77 µM | 1.54 µM | 2.72 µM | 1.28 µM | 1.54 µM
CC1(C)CCC2=C(O1)C(=O)c1ccccc1C2=O [ALPHA-LAPACHONE] | – | – | 0.25 | 0.24 | 0.65 | 0.27 | 3.8 µM | 15.2 µM | 16.1 µM | 5.85 µM | 13.9 µM
CCC(C)(O)c1cn(C2CC(C)(C)OC3=C2C(=O)c2ccccc2C3=O)nn1 (stereo not drawn) | – | – | 0.45 | 0.27 | 2.92 | 0.54 | 9.63 µM | 21.6 µM | 35.2 µM | 3.3 µM | 17.7 µM

From ChEMBL document CHEMBL2375264, “Potent naphthoquinones against antimony-sensitive and -resistant Leishmania parasites: synthesis of novel α- and nor-α-lapachone-based 1,2,3-triazoles by copper-catalyzed azide-alkyne cycloaddition” (Eur J Med Chem, 2013)
